The subject of test [1] is Bacillus subtilis. The test can be described thus: Antibacterial activity against Bacillus subtilis ATCC 6633 after 24 hrs by serial dilution technique. The class given is functional. As to conditions: ATCC 6633, 24 h. In short, it runs like this:
(§1)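 Broth serial dilution MIC in 96-well plates. Compound given as DMSO stock. Strains grown overnight at 37 °C in LB broth, then diluted to 106 cfu/mL. Positive control ciprofloxacin; DMSO as negative control; LB broth as blank. Incubation 37 °C, 24 h, then plates read at 630 nm.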

Test [2] has as its system Bel-7402. The test is described as follows: Cytotoxicity against human Bel7402 cells at 100 uM after 6 days by MTT assay. It counts as functional, cell-based.
Test [3] deals with Escherichia coli. The test is described as follows: Antibacterial activity against Escherichia coli ATCC 25922 at 50 uM after 24 hrs by serial dilution technique. The class given is functional, organism-based. In short, it runs like this:
as §1

Test [4] concerns Micrococcus. The test is described as follows: Antibacterial activity against Micrococcus tetragenus ATCC 13623 at 50 uM after 24 hrs by serial dilution technique. The class given is functional, organism-based. In short, it runs like this:
as §1

The subject of test [5] is Micrococcus luteus. The test is described as follows: Antibacterial activity against Micrococcus luteus ATCC 49732 at 50 uM after 24 hrs by serial dilution technique. It counts as functional, organism-based. In short, it runs like this: as §1
Test [6] relates to SGC-7901. The test is described as follows: Cytotoxicity against human SGC7901 cells at 100 uM after 6 days by MTT assay. It counts as functional, cell-based.
Test [7] relates to SPC-A1. The test can be described thus: Cytotoxicity against human SPC-A1 cells at 100 uM after 6 days by MTT assay. It counts as functional, cell-based.
Test [8] concerns Vibrio parahaemolyticus. The test can be described thus: Antibacterial activity against Vibrio parahaemolyticus ATCC 17802 after 24 hrs by serial dilution technique. The class given is functional. As to conditions: ATCC 17802, 24 h. A digest of the protocol:
as §1

Test [9] has as its system A549. The test can be described thus: Cytotoxicity against human A549 cells after 6 days by MTT assay. It counts as functional, cell-based. As to conditions: A549, 144 h.
Test [10] concerns Staphylococcus. The test is described as follows: Antibacterial activity against Staphylococcus albus ATCC 8799 after 24 hrs by serial dilution technique. It counts as functional. As to conditions: ATCC 8799, 24 h. In short, it runs like this: as §1
Test [11] deals with Bacillus cereus. The test is described as follows: Antibacterial activity against Bacillus cereus ACCC 11077 at 50 uM after 24 hrs by serial dilution technique. It counts as functional, organism-based. In short, it runs like this:
as §1

In test [12] the test system is Vibrio anguillarum. The test is described as follows: Antibacterial activity against Vibrio anguillarum ATCC 19019 at 50 uM after 24 hrs by serial dilution technique. The class given is functional, organism-based. A digest of the protocol:
as §1

In test [13] the test system is Staphylococcus aureus. The test is described as follows: Antibacterial activity against Staphylococcus aureus ATCC 27154 at 50 uM after 24 hrs by serial dilution technique. It counts as functional, organism-based. In short, it runs like this:
as §1

Test [14] relates to K562. The test is described as follows: Cytotoxicity against human K562 cells at 100 uM after 6 days by MTT assay. It counts as functional, cell-based.

Calls of active or inactive are those of the source. The rule behind the calls is not given here.

As to `CC(C)[C@@H]1N[C@@H]2N(C1=O)c1ccccc1[C@]21C[C@@H]2C(=O)N[C@](C)(O1)c1nc3ccccc3c(=O)n12` [FUMIQUINAZOLINE L], the minimal inhibitory concentration (MIC) in [1], in test [8] and in test [10] was more than 50 µM each time. The result in test [2], in test [3], in test [4], in test [5], in test [6] and in test [7] was inactive. Moreover, the outcome in test [11], in test [12], in [13] and in test [14] was inactive. This compound also yielded an IC50 in [9] of more than 10 µM.

These data come from ChEMBL document CHEMBL2331370, “Structure and absolute configuration of fumiquinazoline L, an alkaloid from a gorgonian-derived Scopulariopsis sp. fungus” (J Nat Prod, 2013).
